Two compounds from ChEMBL document CHEMBL1821604, “Anticancer activity and cDNA microarray studies of a (RS)-1,2,3,5-tetrahydro-4,1-benzoxazepine-3-yl]-6-chloro-9H-purine, and an acyclic (RS)-O,N-acetalic 6-chloro-7H-purine” (Eur J Med Chem, 2011) can be followed below.

For series [1], the system named is MCF-10A. Nature of the series: Cytotoxicity against human MCF10A cells after 6 days by SRB colorimetric assay. It is filed as cell-based. Particulars: 144 h. On the technique in general: Sulforhodamine B stains cellular protein and so reports cell mass.
Series [2] can be described thus: Therapeutic index, ratio of IC50 for human MCF10A cells to IC50 for human MCF7 cells. It is filed as cell-based. Particulars: MCF10A cells (normal) versus MCF7 cells (cancer), read-out: Ratio IC50. The method in brief:
(§1)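 Each cell line grown in DMEM with 10% FBS, 37 °C, 5% CO₂. Cells seeded and allowed 24 h, then drug added in medium (≤0.1% v/v DMSO). Medium and drug renewed at day 3, cells kept 3 more days. Sulforhodamine-B read at 492 nm. IC₅₀ taken from semilog dose-response curves by linear interpolation, triplicate wells, at least twice. Index = IC₅₀ normal line / IC₅₀ cancer line.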

Series [3] relates to HT-29. Nature of the series: Cytotoxicity against human HT-29 cells after 6 days by SRB colorimetric assay. It is filed as functional, cell-based. Particulars: HT-29, 144 h.
A short description of series [4]: Cytotoxicity against rat IEC-6 cells after 6 days by SRB colorimetric assay. In kind it is cell-based. Particulars: IEC-6, 144 h.
Series [5] can be described thus: Therapeutic index, ratio of IC50 for rat IEC-6 cells to IC50 for human HT-29 cells. In kind it is cell-based. Particulars: IEC-6 cells (normal) versus HT-29 cells (cancer), read-out: Ratio IC50. The method in brief: as §1
Series [6] deals with MCF7. Nature of the series: Induction of apoptosis in human MCF7 cells at IC50 after 48 hrs using annexin V-FITC staining by flow cytometry. It is filed as functional. In general terms: Flow cytometry measures light scatter and fluorescence of single cells or particles in a stream.

Take `O=c1[nH]cc(F)c(=O)[nH]1` [FLUOROURACIL]: the 50% inhibitory concentration (IC50) in series [1] came out at 730 nM; in series [3] it was 1080 nM; in series [4], 660 nM. In addition, the selectivity ratio in series [2] is 0.17; in series [5], 0.61.

In the case of `CC(=O)O[C@H]1C(=O)[C@@]2(C)[C@H]([C@H](OC(=O)c3ccccc3)[C@]3(O)C[C@H](OC(=O)[C@H](O)[C@@H](NC(=O)c4ccccc4)c4ccccc4)C(C)=C1C3(C)C)[C@]1(OC(C)=O)CO[C@@H]1C[C@@H]2O` [PACLITAXEL], the Activity in series [6] stood at 43%.

One may read the IC50 as the concentration that inhibits the measured activity by half. A higher IC50 goes with weaker potency.
